# Tb MetRS inh: Trypanosoma brucei MetRS inhibition | hit rate 0.4% among 360,000 | AID 624268 | purified T. brucei MetRS, ATP depletion, Kinase-Glo luminescence | inhibition, % at 11.9 µM;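 active means inhibition above a per-plate cutoff of the control wells' mean inhibition plus 3 SD, cut at about 5.5% in these data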;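 further: 0% = DMSO wells median and 100% = median of wells with control inhibitor compound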
#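 technique = Kinase-Glo luminescence, ATP depletion format | system = purified MetRS (methionyl-tRNA synthetase) enzyme from Trypanosoma brucei | timing = 15 min preincubation, 2 h reaction, all 25 °C | evaluation = percent inhibition versus plate control medians | dosing = single dose, 11.9 µM final nominal, 0.9% final DMSO | also added = substrates ATP, L-methionine and bulk Escherichia coli tRNA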
# ATG4B inh: blocks human ATG4B protease cleavage of LC3 substrate; Q9Y4P1; ATG4B cleavage of LC3-PLA2, NBD-HPC fluorescence, 1 h; inhibition, % at 8.33 µM; hit rate 0.51% among 340,000; in the data active means inhibition above about 40%
# UCH37 inh: human UCH37 deubiquitinating enzyme inhibition. Q9Y5K5. purified proteasome/UCH37, Ub-AMC cleavage fluorescence. inhibition, % (concentration not given with the values). hit rate 0.33% among 330,000;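 active means mean inhibition over replicate wells above about 20%, limit read from the data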;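 further: 0% = compound-free wells with enzyme and 100% = wells lacking proteasome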
# Target sequence (Q9Y5K5 whole entry, looked up): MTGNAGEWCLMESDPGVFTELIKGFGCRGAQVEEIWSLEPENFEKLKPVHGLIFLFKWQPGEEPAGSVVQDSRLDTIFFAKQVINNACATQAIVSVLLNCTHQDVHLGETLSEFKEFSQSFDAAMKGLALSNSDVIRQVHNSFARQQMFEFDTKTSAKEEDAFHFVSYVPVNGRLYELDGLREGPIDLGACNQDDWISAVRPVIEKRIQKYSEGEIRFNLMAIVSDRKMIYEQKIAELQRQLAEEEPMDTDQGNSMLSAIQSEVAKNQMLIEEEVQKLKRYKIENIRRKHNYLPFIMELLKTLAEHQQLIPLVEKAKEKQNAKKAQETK
#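 Signal – fluorescence, ex 355 nm, em 460 nm · System – Proteasome-bound UCH37 · Input – 0.15 nM proteasome as dispensed · Timing – 30 min preincubation with enzyme, 25 min cleavage at room temperature · Read-out basis – percent inhibition of cleavage signal versus uninhibited and no-proteasome wells · Medium – Tris-HCl pH 7.4 with ATP-MgCl2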
# Rin1 Abl inh: human Rin1-Abl interaction inhibition | inhibition, % at 7.35 µM | hit rate 0.4% among 360,000 | TR-FRET Rin1/Abl binding, biochemical | AID 588664; in the data active means inhibition above about 5%, passing the limit was not always enough
# ATG4B conf: confirmation of human ATG4B inhibitors; shares compounds with ATG4B inh; AID 504757; hit rate 92% among 320; ATG4B protease fluorescent substrate cleavage assay; inhibition, % at 8.33 µM; in the data active means inhibition above about 39%
# PLA2 ctr: inhibits human PLA2, flagging false ATG4B inhibitors; inhibition, % at 8.33 µM; hit rate 66% among 1,600; shares compounds with ATG4B inh; purified PLA2, NBD-C6-HPC fluorescence, 45 min; in the data active means inhibition above about 50%
# Target sequence (P04054 whole entry, looked up): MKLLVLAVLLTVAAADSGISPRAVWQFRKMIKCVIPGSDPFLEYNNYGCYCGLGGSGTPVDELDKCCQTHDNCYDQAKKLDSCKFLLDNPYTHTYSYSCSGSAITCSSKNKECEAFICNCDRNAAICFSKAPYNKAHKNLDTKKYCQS
# An asterisk follows results filed as active; nt = not tested or not shown. Rows were chosen to be rich in hits. Some 1.4% of all compounds tested hit in one or more screens of this group.
SMILES,Tb MetRS inh,ATG4B inh,UCH37 inh,Rin1 Abl inh,PLA2 ctr,others
Cc1cccc(NC(=O)NCC(c2ccc(F)cc2)N2CCN(C)CC2)c1 (stereo not given),1,-9,1,-1,nt,
CC(=O)Nc1ccc(CNc2nc(NC(C)C)nc3ccsc23)cc1,0,nt,nt,0,nt,
C=CCN1C(c2ccc(Br)cc2)=CS/C1=C(\C#N)c1nnc(N2CCOCC2)n1-c1ccccc1,0,52*,7,2,69*,
O=Cc1cc(Cl)ccc1OCCN1CCC(Cc2ccccc2)CC1,-1,84*,0,0,87*,
O=C1CCCC2=C1C1(CCCC1)N=C(Nc1nc3ccccc3s1)N2,0,75*,-60,-2,9,
CCCCOc1ccc(-c2cn3ccccc3n2)cc1[N+](=O)[O-],-1,45*,-1,-3,48,
O=C(/C=C/c1ccccc1)NC(NC(=S)Nc1cc(Cl)ccc1Cl)C(Cl)(Cl)Cl (stereo not given),1,42*,1,-4,30,
CC(=O)Nc1ccc(C(=O)NNC(=O)c2csc(N3CCOCC3)n2)cc1,0,nt,nt,-6,nt,
Cc1c(Cl)cccc1NC(=O)COC(=O)CCc1nc2ccccc2n1-c1ccccc1,0,50*,5,6,53*,
CCCC[n+]1ccn(C2=C([O-])c3ccccc3C(=O)/C2=N\S(=O)(=O)c2ccc(Br)cc2)c1,-2,13,19,0,nt,
O=C(O)c1cc2c(cc1NC(=O)c1ccccc1OC(F)F)OCCCO2,-1,44*,3,5,42,ATG4B conf=58*
Cc1ccc(NC2=NC(c3ccc(F)cc3)n3c(nc(C)cc3=O)N2)c(C)c1 (stereo not given),-1,6,0,-4,nt,
C[C@@H]1C=C(C(=O)NCc2ccccc2)O[C@H](OCc2ccc(CO)cc2)C1,0,-10,4,-1,nt,
O=C(Nc1c(Cl)cccc1Cl)c1cc(-c2ccco2)on1,0,43*,6,2,42,ATG4B conf=67*
Cc1cccc(C)c1OCc1cc(C(=O)N2CC3C[C@@H]4CC2C[C@H](C3)C4)no1,0,52*,2,0,69*,
NC(=O)c1ccc(Oc2ccc(Cl)cc2)c([N+](=O)[O-])c1,0,59*,2,0,58*,
CC1CCCN(C(=O)Cc2cn(Cc3cccc(Cl)c3)c3ccccc23)C1 (stereo not given),-1,48*,4,0,56*,
COc1ccc(Cl)cc1NC(=O)Nc1cccc([N+](=O)[O-])c1C,-2,78*,-3,-4,86*,
CCN(CC)CCNC(=O)c1ccc(NC(=O)c2cccc(S(=O)(=O)Nc3ccc(C)cc3)c2)cc1,0,-18,1,4,nt,
CCOC(=O)C1=C(C)N(Cc2ccccc2)C(=O)NC1c1ccc(OC)cc1 (stereo not given),0,0,5,-2,nt,
O=C(O)c1ccccc1C(=O)Nc1ccc(Oc2cccc3ccccc23)cc1,-1,29,-1,1,nt,
Cc1ccc(-c2csc3nc(SCC(=O)Nc4ccc(Cl)c(C(=O)O)c4)[nH]c(=O)c23)cc1,1,78*,1,-2,78*,
CCN(Cc1ccc2c(c1)OCO2)C(=O)CSc1nc(C)nc2sc(C)c(C)c12,0,58*,3,-4,75*,
CCC(C(=O)O)N1C(=O)/C(=C/C(C)=C/c2ccccc2)SC1=S (stereo not given),0,80*,12,-7,83*,
CC(C)C(=O)O/N=C(\N)c1ccc(Oc2ccc(Cl)cc2)c([N+](=O)[O-])c1,1,0,nt,2,nt,
SMILES,Tb MetRS inh,ATG4B inh,UCH37 inh,Rin1 Abl inh,PLA2 ctr,others
COC(=O)c1ccc(COc2ccc(C=NNC(=O)C(=O)Nc3ccc(OC)cc3)cc2OC)o1,nt,nt,3,nt,nt,
CCOc1ccc(-n2c(SCc3ccc(C(=O)OC)o3)nc3c(c2=O)SCC3)cc1,-1,60*,5,2,77*,
Cc1c(Cl)c([N+](=O)[O-])nn1CCCC(=O)Nc1cccc(Cl)c1Cl,0,60*,4,2,67*,
O=S(=O)(Nc1cccc(-c2cn3cccnc3n2)c1)c1ccc(-c2ccccc2)cc1,-1,-13,-128,3,nt,
Cc1cccc(C(=O)Nc2scc(CC(C)C)c2C(=O)O)c1,0,73*,2,5,68*,
c1ccc(-c2cc(-c3ccccc3)ncn2)cc1,0,-10,4,-1,nt,
COC1=C(Nc2ccccc2)C(=O)C(OC)=C(Nc2ccccc2)C1=O,0,-2,7,3,nt,
Cc1noc(C)c1C(=O)N1CCCC(Nc2ccc(C(C)C)cc2)C1 (stereo not given),1,5,1,-2,nt,
O=C(CNCCc1ccc(Cl)cc1Cl)NCc1ccco1,0,41*,3,0,45,ATG4B conf=66*
CC(C)N1CCN(Cc2cccn2-c2cccnc2)CC1CCO (stereo not given),-2,-6,-3,0,nt,
CCn1c(Cc2ccccc2)nnc1SCC(=O)Nc1ccccc1F,1,-2,-1,-1,nt,
Cc1ccnc2c1ccc1c(C)ccnc12,0,0,4,-18,nt,
COc1cc(C(=O)N/N=C/c2coc3ccc(Cl)cc3c2=O)ccc1O,0,51*,nt,-1,38,ATG4B conf=38
O=C1CCCC2=C1C1(CCCCC1)N=C(Nc1nc3ccccc3s1)N2,0,55*,-88,1,-14,
O=C(Cn1cc(C(F)(F)F)cc(Cl)c1=O)NCc1ccc(Cl)cc1Cl,1,-7,2,-4,nt,
COc1ccccc1CC(=O)Nc1ccc2[nH]ncc2c1,1,5,3,-3,nt,
CC(=O)c1ccc(C(=O)N2CCCC(Nc3ccc(C(C)C)cc3)C2)s1 (stereo not given),0,49*,4,-5,56*,
O=C(CSc1nc2c(c(=O)n1-c1ccc(Cl)cc1)SCC2)N1CCCC1,-1,-6,7,0,nt,
O=C(CCN1CCN(C/C=C/c2ccccc2)CC1)Nc1ccccc1F,0,-11,4,1,nt,
O=C(c1cnn(C(=O)COc2ccc(Cl)cc2)c1)c1ccccc1O,0,56*,-18,-2,60*,
Cc1cccc(CSc2[nH]c(=O)ncc2C)c1,-1,7,2,4,nt,
O=C(NNC(=O)c1nn(-c2ccc(F)cc2)ccc1=O)c1ccccc1Cl,-1,42*,6,-3,-21,
c1ccc(CNc2ncnc3c2oc2ccccc23)nc1,-1,-4,-2,-2,nt,
CSCCC(NC(=O)c1ccccc1)C(=O)NC1CC1 (stereo not given),1,-13,3,-2,nt,
